# Results: ChEMBL document CHEMBL5696442, “Discovery of type II inhibitors of TGFβ-activated kinase 1 (TAK1) and mitogen-activated protein kinase kinase kinase kinase 2 (MAP4K2)” (J Med Chem, 2015)
# Tests used:
# [1] = molecular target: Mitogen-activated protein kinase 9 (Homo sapiens, UniProt P45984); assay: Inhibition of JNK2 Lys2 labeling site in human A-375 cells at 5 uM by KiNativ Profiling analysis relative to control; type: cell-based
# [2] = molecular target: Serine/threonine-protein kinase WNK4 (Homo sapiens) (UniProt Q96J92); assay: Inhibition of Wnk4 ACT labeling site in human A-375 cells at 0.5 uM by KiNativ Profiling analysis relative to control; type: cell-based
# [3] = molecular target: T1, Aurora kinase A (Homo sapiens) (UniProt O14965); assay: Inhibition of AurA Lys2 labeling site in human A-375 cells at 0.5 uM by KiNativ Profiling analysis relative to control; type: cell-based
# T1 sequence (whole entry): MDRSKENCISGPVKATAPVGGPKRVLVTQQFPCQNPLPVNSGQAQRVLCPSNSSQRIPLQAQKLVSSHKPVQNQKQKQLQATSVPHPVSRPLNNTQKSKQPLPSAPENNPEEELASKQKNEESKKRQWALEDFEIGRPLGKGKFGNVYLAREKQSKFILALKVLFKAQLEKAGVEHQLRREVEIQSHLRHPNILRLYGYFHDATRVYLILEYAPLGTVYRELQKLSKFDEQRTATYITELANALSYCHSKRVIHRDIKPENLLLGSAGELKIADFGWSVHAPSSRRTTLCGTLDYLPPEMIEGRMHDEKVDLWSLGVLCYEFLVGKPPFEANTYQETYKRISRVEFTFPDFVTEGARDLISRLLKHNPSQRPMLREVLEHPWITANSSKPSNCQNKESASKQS
# Outline: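 Intact A375 melanoma cells were treated with compound at 5 or 0.5 μM, then lysed. Lysate kinases were labeled with a lysine-reactive ATP or ADP-biotin probe (KiNativ). Inhibition is read as protection of each kinase labeling site from probe labeling.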
# [4] = molecular target: Serine/threonine-protein kinase 25 (Homo sapiens) (UniProt O00506); assay: Inhibition of YSK1 Lys2 labeling site in human A-375 cells at 0.5 uM by KiNativ Profiling analysis relative to control; type: cell-based
# Serine/threonine-protein kinase 25 (Homo sapiens), sequence (O00506 whole entry, looked up): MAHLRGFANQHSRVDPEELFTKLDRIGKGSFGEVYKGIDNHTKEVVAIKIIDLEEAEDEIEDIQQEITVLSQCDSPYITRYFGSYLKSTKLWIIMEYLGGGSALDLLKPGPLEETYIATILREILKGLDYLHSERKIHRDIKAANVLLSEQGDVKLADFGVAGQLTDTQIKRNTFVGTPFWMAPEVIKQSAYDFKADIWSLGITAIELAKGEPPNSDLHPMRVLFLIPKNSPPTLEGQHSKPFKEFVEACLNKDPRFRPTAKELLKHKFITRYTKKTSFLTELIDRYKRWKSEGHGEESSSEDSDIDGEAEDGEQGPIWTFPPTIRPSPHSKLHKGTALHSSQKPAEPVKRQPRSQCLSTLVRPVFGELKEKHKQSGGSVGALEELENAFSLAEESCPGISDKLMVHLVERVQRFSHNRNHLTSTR
# [5] = molecular target: Tyrosine-protein kinase receptor UFO (Homo sapiens) (UniProt P30530); assay: Inhibition of AXL ACT labeling site in human A-375 cells at 0.05 uM by KiNativ Profiling analysis relative to control; type: cell-based
# [6] = molecular target: Serine/threonine-protein kinase VRK2 (Homo sapiens) (UniProt Q86Y07); assay: Inhibition of VRK2 Lys2 labeling site in human A-375 cells at 5 uM by KiNativ Profiling analysis relative to control; type: cell-based
# Serine/threonine-protein kinase VRK2 (Homo sapiens), sequence (Q86Y07 whole entry): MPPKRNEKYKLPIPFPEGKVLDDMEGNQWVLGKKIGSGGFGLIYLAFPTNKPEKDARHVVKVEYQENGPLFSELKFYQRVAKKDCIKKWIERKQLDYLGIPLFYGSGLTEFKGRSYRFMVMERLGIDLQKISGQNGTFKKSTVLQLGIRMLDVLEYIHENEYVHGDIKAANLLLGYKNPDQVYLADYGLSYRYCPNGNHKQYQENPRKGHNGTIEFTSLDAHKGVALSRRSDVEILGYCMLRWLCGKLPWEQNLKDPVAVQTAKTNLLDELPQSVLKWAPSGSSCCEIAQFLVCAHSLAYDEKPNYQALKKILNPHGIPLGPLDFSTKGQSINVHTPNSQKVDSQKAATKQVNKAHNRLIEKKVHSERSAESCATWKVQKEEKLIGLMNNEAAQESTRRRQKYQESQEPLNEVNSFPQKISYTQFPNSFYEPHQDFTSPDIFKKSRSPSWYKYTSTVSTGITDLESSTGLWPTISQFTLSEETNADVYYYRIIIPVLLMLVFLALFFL
# [7] = molecular target: Serine/threonine-protein kinase 25 (Homo sapiens) (UniProt O00506); assay: Inhibition of YSK1 ACT labeling site in human A-375 cells at 0.5 uM by KiNativ Profiling analysis relative to control; type: cell-based
# [8] = molecular target: T2, Mitogen-activated protein kinase kinase kinase 2 (Homo sapiens) (UniProt Q9Y2U5); assay: Inhibition of MAP3K2 Lys1 labeling site harbouring VYLCYDVDTGRELAVKQVQFDPDSPETSKEVNALECEIQLLK in human A-375 cells at 0.5 uM by KiNativ Profiling analysis relative to control; type: cell-based
# T2 sequence (whole entry): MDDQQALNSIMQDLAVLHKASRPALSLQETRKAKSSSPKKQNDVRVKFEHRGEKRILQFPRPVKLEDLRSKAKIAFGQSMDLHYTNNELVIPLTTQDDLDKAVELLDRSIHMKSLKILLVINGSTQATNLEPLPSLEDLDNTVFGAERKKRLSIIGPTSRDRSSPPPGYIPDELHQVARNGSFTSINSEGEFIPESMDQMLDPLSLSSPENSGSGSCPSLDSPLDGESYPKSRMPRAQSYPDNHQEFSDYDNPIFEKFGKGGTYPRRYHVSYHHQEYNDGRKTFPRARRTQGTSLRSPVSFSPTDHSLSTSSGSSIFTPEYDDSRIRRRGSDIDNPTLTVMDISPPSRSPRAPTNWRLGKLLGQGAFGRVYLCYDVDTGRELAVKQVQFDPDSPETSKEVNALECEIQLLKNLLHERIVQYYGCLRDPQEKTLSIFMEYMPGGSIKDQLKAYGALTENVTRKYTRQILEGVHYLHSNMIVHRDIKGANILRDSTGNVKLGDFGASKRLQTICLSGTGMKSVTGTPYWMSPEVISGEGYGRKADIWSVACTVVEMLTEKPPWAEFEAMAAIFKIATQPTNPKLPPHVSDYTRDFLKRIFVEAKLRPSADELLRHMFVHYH
# [9] = molecular target: Serine/threonine-protein kinase WNK2 (Homo sapiens) (UniProt Q9Y3S1); assay: Inhibition of Wnk2 ATP Loop labeling site in human A-375 cells at 5 uM by KiNativ Profiling analysis relative to control; type: cell-based
# Serine/threonine-protein kinase WNK2 (Homo sapiens), sequence (Q9Y3S1 whole entry): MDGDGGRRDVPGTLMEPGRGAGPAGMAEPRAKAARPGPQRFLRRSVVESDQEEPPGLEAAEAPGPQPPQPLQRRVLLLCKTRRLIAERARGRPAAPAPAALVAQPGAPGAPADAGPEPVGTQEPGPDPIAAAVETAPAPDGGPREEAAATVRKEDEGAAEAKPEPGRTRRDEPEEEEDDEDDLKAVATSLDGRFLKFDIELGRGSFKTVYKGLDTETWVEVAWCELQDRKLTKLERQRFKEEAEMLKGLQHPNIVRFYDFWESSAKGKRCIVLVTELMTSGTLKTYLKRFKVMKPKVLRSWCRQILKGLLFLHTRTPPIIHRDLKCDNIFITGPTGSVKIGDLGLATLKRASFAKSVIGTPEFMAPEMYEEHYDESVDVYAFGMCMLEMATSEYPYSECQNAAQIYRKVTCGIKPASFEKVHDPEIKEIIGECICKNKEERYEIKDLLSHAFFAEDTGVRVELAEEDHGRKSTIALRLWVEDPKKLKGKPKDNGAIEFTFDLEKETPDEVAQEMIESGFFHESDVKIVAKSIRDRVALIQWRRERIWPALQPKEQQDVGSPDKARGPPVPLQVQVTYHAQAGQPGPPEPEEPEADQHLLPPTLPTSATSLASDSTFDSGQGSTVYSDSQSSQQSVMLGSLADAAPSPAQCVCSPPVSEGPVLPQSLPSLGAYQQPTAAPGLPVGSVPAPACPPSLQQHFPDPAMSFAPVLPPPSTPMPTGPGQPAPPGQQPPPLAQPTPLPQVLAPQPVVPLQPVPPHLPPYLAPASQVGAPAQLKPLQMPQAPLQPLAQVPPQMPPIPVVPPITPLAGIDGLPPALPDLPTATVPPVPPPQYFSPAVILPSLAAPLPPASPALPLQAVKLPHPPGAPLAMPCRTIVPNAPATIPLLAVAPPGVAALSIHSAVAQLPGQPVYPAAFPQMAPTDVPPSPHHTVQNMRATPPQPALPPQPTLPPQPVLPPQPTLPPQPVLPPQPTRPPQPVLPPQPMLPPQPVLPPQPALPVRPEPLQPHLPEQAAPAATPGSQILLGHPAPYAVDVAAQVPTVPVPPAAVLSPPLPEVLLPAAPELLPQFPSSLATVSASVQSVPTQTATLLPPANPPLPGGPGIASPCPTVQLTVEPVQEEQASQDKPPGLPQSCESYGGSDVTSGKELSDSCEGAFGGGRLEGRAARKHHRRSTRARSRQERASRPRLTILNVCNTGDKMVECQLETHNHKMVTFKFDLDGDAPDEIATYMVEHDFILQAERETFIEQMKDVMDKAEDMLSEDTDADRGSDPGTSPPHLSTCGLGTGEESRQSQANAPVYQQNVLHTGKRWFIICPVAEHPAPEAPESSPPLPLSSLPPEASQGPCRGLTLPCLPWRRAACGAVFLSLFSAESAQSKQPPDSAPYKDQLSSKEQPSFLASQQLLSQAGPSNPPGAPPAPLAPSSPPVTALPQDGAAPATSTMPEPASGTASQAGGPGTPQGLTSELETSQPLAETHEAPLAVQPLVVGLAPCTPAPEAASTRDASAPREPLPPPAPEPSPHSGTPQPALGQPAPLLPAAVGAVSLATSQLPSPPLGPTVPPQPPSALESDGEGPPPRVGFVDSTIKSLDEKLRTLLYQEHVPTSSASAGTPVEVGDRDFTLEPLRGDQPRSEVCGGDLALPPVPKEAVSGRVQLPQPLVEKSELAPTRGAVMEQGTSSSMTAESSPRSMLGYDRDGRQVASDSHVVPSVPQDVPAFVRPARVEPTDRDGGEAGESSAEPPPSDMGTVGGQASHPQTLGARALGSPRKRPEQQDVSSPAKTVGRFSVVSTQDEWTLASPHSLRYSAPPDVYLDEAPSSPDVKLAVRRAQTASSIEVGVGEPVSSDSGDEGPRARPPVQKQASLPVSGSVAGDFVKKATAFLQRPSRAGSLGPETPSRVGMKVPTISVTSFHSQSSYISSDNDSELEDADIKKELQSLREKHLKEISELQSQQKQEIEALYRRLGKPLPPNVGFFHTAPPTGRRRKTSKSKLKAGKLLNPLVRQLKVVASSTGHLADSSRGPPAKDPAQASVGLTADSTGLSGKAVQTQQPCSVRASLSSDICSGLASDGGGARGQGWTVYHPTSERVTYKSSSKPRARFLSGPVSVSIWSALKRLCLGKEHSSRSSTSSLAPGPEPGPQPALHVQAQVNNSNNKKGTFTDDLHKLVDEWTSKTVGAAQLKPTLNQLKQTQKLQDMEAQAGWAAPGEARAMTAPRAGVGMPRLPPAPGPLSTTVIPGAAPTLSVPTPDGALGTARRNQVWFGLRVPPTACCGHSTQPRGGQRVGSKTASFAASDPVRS
# [10] = molecular target: Mitogen-activated protein kinase kinase kinase 4 (Homo sapiens) (UniProt Q9Y6R4); assay: Inhibition of MAP3K4 Lys2 labeling site in human A-375 cells at 0.5 uM by KiNativ Profiling analysis relative to control; type: cell-based
# Mitogen-activated protein kinase kinase kinase 4 (Homo sapiens), sequence (Q9Y6R4 whole entry): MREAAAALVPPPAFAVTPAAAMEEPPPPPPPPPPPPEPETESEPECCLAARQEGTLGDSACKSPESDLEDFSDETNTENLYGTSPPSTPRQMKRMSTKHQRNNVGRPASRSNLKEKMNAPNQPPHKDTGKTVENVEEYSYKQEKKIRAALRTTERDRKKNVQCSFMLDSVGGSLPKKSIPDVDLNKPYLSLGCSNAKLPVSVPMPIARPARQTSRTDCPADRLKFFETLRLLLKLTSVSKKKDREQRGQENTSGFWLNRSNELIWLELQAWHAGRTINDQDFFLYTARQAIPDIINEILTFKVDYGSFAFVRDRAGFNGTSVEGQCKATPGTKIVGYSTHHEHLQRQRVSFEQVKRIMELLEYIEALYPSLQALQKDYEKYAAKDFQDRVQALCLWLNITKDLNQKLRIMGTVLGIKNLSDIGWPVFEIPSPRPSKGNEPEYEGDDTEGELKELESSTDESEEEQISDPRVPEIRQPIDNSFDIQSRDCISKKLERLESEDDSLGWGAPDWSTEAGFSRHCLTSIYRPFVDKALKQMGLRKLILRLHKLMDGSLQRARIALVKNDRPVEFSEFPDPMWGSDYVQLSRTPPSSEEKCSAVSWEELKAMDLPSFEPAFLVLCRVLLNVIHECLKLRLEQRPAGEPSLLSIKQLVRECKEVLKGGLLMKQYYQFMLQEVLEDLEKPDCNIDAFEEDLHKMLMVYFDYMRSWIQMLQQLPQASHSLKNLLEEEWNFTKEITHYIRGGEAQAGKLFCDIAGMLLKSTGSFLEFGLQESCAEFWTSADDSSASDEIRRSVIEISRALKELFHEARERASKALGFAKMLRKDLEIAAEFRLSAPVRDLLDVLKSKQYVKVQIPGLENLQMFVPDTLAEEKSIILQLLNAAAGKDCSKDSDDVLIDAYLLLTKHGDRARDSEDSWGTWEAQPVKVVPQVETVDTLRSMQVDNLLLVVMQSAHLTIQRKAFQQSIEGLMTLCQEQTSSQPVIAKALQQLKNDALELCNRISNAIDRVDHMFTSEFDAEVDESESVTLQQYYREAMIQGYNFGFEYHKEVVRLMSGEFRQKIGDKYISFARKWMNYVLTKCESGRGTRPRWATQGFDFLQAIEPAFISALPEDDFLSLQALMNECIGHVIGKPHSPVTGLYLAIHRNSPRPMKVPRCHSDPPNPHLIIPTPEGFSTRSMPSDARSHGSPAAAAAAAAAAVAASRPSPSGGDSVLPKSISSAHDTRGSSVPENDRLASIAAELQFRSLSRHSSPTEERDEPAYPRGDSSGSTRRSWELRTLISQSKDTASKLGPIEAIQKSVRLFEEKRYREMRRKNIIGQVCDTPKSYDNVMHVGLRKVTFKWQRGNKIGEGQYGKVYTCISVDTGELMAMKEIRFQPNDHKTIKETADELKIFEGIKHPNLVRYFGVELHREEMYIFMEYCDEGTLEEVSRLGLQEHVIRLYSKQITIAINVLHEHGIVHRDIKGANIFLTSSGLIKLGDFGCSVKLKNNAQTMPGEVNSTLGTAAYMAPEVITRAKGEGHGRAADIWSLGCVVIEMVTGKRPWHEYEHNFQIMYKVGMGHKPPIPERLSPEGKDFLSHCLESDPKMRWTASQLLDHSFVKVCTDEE
# [11] = molecular target: Serine/threonine-protein kinase MARK2 (Homo sapiens) (UniProt Q7KZI7); assay: Inhibition of MARK2 Lys2 labeling site harbouring FIVHRDLKAENLLLDADMNIK in human A-375 cells at 5 uM by KiNativ Profiling analysis relative to control; type: cell-based
# [12] = molecular target: T3, Interleukin-1 receptor-associated kinase 4 (Homo sapiens) (UniProt Q9NWZ3); assay: Inhibition of IRAK4 Lys2 labeling site in human A-375 cells at 0.05 uM by KiNativ Profiling analysis relative to control; type: cell-based
# T3 sequence (whole entry): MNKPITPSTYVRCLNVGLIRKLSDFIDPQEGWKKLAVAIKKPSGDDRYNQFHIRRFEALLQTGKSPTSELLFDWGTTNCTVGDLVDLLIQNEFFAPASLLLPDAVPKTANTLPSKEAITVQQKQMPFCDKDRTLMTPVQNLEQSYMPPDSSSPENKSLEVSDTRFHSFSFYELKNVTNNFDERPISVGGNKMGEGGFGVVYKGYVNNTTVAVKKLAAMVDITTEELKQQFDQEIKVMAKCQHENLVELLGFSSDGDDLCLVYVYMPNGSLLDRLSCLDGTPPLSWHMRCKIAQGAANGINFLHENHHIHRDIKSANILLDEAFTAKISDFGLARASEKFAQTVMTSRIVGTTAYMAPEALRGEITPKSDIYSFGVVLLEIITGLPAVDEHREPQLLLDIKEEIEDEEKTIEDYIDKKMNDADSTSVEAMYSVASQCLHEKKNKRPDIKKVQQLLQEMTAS
# [13] = molecular target: Mitogen-activated protein kinase 8 (Homo sapiens, UniProt P45983); assay: Inhibition of JNK1 (unknown origin) Lys2 labeling site by KiNativ Profiling analysis
# [14] = molecular target: Serine/threonine-protein kinase WNK2 (Homo sapiens) (UniProt Q9Y3S1); assay: Inhibition of Wnk2 Lys2 labeling site in human A-375 cells at 5 uM by KiNativ Profiling analysis relative to control; type: cell-based
SMILES,inhibition [1],inhibition [2],inhibition [3],inhibition [4],inhibition [5],inhibition [6],inhibition [7],inhibition [8],inhibition [9],inhibition [10],inhibition [11],inhibition [12],IC50 [13],inhibition [14]
CCN1CCN(Cc2ccc(NC(=O)c3ccc(C)c(Oc4ccnc5[nH]ccc45)c3)cc2C(F)(F)F)CC1,90.3%,3.9%,12%,12.5%,12.4%,12.7%,31.3%,17.4%,13.1%,1.2%,12.9%,6.9%,> 10 µM,-5.5%
CCN1CCN(Cc2ccc(NC(=O)c3ccc(C)c(/C=C/c4cnc5[nH]ccc5c4OC)c3)cc2C(F)(F)F)CC1,76.9%,6.9%,0.7%,9.8%,10.1%,21.5%,18.3%,-0.7%,13.7%,-4.4%,24.6%,9.7%,> 10 µM,14.3%
